Results from ChEMBL document CHEMBL4354819, “Discovery of Novel Small Molecule Dual Inhibitors Targeting Toll-Like Receptors 7 and 8” (J Med Chem, 2019).
Activity calls are given as the source filed them. The rule behind the calls is not given here.

How the values were obtained:
[1] = target: Toll-like receptor 4 (Homo sapiens) (UniProt O00206); assay: Inhibition of human TLR4 expressed in HEK293 cells assessed as reduction in LPS-induced NFkappaB production at 1.5 to 5 uM incubated for 16 hrs by quanti-blue SEAP assay; assay type: cell-based
Outline: (§1)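 Selectivity panel in stably transfected HEK 293-Blue cells, each overexpressing one human TLR with an inducible SEAP reporter. Agonists: Pam3CSK4 (TLR1/2), Pam2CSK4 (TLR2/6), poly(I:C) (TLR3), LPS (TLR4), R848 (TLR7/8), ODN 2006 (TLR9). Cells were exposed to compound for 16 h. Activity = (raw − untreated)/(ligand + solvent − untreated), with ligand + solvent set as 100%.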

[2] = target: T1, Toll-like receptor 7 (Homo sapiens) (UniProt Q9NYK1); assay: Inhibition of human TLR7 expressed in HEK293 cells assessed as reduction in resiquimod-induced NFkappaB production at 1.5 to 5 uM incubated for 16 hrs by quanti-blue SEAP assay; assay type: cell-based; outline: as §1
T1 sequence (whole entry): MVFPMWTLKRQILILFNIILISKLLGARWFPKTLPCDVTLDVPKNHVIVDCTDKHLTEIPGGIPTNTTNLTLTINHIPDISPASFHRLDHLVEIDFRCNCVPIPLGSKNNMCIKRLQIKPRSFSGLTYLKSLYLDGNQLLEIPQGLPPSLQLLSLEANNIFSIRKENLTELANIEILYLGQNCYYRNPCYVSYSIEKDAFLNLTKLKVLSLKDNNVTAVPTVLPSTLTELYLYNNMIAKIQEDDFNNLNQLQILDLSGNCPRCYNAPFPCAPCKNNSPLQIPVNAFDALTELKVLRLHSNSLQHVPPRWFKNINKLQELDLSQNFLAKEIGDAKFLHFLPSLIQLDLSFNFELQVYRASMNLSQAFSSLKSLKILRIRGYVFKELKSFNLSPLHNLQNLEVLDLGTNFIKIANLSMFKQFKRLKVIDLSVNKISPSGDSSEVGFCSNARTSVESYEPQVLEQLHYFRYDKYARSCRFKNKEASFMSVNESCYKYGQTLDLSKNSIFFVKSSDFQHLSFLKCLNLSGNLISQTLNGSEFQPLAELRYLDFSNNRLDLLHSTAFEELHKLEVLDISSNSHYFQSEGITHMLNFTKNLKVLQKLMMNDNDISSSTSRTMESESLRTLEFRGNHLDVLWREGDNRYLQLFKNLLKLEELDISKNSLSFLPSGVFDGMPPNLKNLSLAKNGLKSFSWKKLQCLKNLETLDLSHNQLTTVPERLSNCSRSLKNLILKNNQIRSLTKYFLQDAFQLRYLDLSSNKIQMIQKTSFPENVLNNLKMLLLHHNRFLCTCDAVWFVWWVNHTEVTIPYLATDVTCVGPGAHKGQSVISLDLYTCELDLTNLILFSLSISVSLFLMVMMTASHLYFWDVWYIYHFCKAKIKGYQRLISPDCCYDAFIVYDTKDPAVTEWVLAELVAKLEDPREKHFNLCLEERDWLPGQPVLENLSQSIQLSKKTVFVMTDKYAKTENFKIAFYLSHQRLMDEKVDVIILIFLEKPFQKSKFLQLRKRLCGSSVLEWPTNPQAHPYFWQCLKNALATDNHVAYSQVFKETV

HEK293 [3] = assay: Inhibition of human TLR1/2 expressed in HEK293 cells assessed as reduction in Pam3CSK4-induced NFkappaB production at 1.5 to 5 uM incubated for 16 hrs by quanti-blue SEAP assay; assay type: cell-based; outline: as §1
[4] = target: T2, Toll-like receptor 8 (Homo sapiens) (UniProt Q9NR97); assay: Inhibition of human TLR8 expressed in HEK293 cells assessed as reduction in R848-induced NFkappaB production at 1.5 to 5 uM incubated for 16 hrs by quanti-blue SEAP assay
T2 sequence (whole entry): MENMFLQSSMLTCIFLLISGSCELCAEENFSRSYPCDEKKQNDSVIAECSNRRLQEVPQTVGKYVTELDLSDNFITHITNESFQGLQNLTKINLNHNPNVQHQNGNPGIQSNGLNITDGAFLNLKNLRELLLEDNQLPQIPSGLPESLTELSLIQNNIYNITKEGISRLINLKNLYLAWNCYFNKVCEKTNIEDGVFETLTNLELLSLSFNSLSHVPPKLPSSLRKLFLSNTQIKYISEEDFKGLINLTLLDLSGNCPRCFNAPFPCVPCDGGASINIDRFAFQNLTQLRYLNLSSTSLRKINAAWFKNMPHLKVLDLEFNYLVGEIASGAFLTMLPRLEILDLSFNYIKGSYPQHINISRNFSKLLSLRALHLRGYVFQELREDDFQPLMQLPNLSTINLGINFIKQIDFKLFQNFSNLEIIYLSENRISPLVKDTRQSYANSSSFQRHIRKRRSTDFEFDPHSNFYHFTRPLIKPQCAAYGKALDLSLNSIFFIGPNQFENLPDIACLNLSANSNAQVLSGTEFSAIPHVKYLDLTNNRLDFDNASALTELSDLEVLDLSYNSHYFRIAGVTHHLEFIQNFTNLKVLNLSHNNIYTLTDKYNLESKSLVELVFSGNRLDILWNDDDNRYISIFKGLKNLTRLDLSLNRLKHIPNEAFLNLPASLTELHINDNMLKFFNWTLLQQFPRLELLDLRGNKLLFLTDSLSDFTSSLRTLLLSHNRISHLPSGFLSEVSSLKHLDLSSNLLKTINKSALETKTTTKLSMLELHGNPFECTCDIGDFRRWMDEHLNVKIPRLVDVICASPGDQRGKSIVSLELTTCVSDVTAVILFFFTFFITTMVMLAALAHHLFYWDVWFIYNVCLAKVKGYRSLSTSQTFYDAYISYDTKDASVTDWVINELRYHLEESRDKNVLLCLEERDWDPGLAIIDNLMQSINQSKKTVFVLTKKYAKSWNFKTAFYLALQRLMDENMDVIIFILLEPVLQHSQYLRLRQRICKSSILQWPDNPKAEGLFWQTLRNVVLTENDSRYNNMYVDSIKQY

[5] = target: T1, Toll-like receptor 7 (Homo sapiens); assay: Inhibition of human TLR7 expressed in HEK293 cells assessed as reduction in R848-induced NFkappaB production incubated for 16 hrs by quanti-blue SEAP assay; assay type: cell-based
Outline: (§2)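 HEK 293-Blue cells stably expressing hTLR7 or hTLR8 with an inducible SEAP reporter were incubated 16 h with compound under 1 µg/mL R848 stimulation. SEAP was read at 620 nm. Data were normalized to the R848 control, and IC50 was taken from concentration-response curves. […] Mean ± s.d., n = 3 independent experiments.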

TLR2/TLR6 (Homo sapiens) = TLR2/TLR6 (Homo sapiens) (UniProt O60603+Q9Y2C9); assay: Inhibition of human TLR2/6 expressed in HEK293 cells assessed as reduction in Pam2CSK4-induced NFkappaB production at 1.5 to 5 uM incubated for 16 hrs by quanti-blue SEAP assay; assay type: cell-based; outline: as §1
HEK293 [6] = assay: Cytotoxicity against human HEK293 cells transfected with human TLR8 assessed as reduction in cell viability up to 5 uM incubated for 16 hrs by WST-1 assay; assay type: cell-based; conditions: hek293, 16 h
[7] = target: T2, Toll-like receptor 8 (Homo sapiens); assay: Inhibition of human TLR8 expressed in HEK293 cells assessed as reduction in R848-induced NFkappaB production at 1.5 to 5 uM incubated for 16 hrs by quanti-blue SEAP assay; assay type: cell-based; outline: as §1
[8] = target: Toll-like receptor 3 (Homo sapiens) (UniProt O15455); assay: Inhibition of human TLR3 expressed in HEK293 cells assessed as reduction in poly(I:C)-induced NFkappaB production at 1.5 to 5 uM incubated for 16 hrs by quanti-blue SEAP assay; assay type: cell-based; outline: as §1
Toll-like receptor 8 = target: T3, Toll-like receptor 8 (Homo sapiens, UniProt Q9NR97); assay: (§3) Inhibition of human TLR8 expressed in HEK293 cells assessed as reduction in R848-induced NFkappaB production incubated for 16 hrs by quanti-blue SEAP assay; assay type: cell-based; outline: as §2
T3 sequence (Q9NR97 whole entry): T2 sequence (whole entry)

[9] = target: T2, Toll-like receptor 8 (Homo sapiens); assay: as §3; assay type: cell-based; outline: as §2

Toll-like receptor 4 (Homo sapiens), sequence (O00206 whole entry): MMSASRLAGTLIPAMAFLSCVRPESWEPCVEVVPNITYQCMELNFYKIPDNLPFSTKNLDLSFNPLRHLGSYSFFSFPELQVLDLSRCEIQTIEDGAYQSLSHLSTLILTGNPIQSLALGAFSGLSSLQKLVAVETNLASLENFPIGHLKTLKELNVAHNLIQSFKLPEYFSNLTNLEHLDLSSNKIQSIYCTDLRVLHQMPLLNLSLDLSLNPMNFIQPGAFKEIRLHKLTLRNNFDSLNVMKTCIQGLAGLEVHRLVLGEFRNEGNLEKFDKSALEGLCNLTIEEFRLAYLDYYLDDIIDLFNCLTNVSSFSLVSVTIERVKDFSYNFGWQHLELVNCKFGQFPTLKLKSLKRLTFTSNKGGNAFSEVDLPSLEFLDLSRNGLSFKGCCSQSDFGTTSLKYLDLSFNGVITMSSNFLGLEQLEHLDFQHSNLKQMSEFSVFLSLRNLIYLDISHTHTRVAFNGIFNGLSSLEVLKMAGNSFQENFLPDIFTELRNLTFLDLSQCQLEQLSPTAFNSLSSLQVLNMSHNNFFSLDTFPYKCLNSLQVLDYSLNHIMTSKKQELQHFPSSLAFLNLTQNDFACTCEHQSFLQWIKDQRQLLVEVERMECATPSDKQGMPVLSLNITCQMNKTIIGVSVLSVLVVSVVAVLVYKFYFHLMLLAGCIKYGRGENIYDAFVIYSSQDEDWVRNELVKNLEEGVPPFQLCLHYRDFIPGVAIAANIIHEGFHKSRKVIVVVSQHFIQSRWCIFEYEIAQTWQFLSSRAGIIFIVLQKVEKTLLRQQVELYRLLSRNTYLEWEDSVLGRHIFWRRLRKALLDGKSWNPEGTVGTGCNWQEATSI
Toll-like receptor 3 (Homo sapiens), sequence (O15455 whole entry): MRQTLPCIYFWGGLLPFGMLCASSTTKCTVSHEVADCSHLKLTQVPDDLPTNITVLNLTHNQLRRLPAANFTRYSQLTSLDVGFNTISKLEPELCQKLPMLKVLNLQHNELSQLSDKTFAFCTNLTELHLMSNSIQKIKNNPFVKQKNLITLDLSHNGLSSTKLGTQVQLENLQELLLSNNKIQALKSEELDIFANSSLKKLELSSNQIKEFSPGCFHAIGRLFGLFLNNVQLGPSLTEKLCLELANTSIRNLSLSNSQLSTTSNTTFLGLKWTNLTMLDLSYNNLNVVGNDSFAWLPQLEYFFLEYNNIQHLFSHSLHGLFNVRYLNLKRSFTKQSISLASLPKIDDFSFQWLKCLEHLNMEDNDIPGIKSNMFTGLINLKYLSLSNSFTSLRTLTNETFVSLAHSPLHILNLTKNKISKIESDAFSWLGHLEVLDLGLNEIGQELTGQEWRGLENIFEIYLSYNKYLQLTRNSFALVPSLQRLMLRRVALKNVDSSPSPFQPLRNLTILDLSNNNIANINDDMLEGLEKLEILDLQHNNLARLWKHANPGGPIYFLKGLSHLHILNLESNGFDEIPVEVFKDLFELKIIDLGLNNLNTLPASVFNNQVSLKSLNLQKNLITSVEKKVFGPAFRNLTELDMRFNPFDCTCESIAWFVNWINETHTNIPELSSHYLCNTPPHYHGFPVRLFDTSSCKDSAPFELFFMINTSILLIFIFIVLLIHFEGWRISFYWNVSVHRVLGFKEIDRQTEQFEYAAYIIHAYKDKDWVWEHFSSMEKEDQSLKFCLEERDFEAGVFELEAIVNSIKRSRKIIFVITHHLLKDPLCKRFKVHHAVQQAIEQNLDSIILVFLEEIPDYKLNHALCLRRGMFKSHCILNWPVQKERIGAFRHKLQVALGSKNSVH

- inhibition [1]: inactive
- inhibition [2]: inactive
- inhibition [4]: Active
- inhibition [5]: Dose-dependent effect
- inhibition (TLR2/TLR6 (Homo sapiens)): inactive
- inhibition [7]: Active
- inhibition [8]: inactive
- IC50 (Toll-like receptor 8): 1400 nM
- inhibition [9]: Dose-dependent effect
Compound: N#Cc1c(Cl)cccc1Oc1ccc(-c2nnco2)cc1
- inhibition (HEK293 [3]): inactive
- Activity (HEK293 [6]): Non-Toxic
